Test results as given in ChEMBL document CHEMBL4819107, “Substituted N-(4-amino-2-chlorophenyl)-5-chloro-2-hydroxybenzamide analogues potently inhibit respiratory syncytial virus (RSV) replication and RSV infection-associated inflammatory responses” (Bioorg Med Chem, 2021).

Columns and labels:
[1] = system: Respiratory syncytial virus; experiment: Antiviral activity against RSV infected in human A549 cells assessed as reduction in viral titer at 10 uM incubated for 15 hrs by immunostaining analysis; assay type: functional
How it was run: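 RSV long strain (propagated in HEp-2, sucrose-gradient purified) infected A549 cells at MOI 1 for 2 h. Inoculum removed, then compound at 10 μM for 15 h. Progeny virus titred by immunostaining in HEp-2 cells with biotin-conjugated goat anti-RSV antibody. Log reduction = log10 mean titer of vehicle-treated cells minus log10 mean titer with compound.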

[2] = system: A549; experiment: Cytotoxicity against human A549 cells assessed as cell death at 10 uM incubated for 15 hrs by LDH assay; assay type: cell-based; details: a549, 15 h
How it was run: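 A549 cells seeded at 1.5 × 10^4 cells/well. After 24 h, medium replaced with medium containing 10 μM compound and 2% FBS. At 15 h, cell damage read by luminescent LDH release assay. DMSO vehicle control; three biological replicates.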

O=C(Nc1ccc([N+](=O)[O-])cc1Cl)c1cc(Cl)ccc1O [NICLOSAMIDE]
log(activity) [1]: 1.47 | Activity [2]: 24%
